Arr AP2 block: inhibitors of human beta-arrestin and AP2 interaction; AID 504490; inhibition, % at 10 µM; 340,000 tested, 0.31% active; FITC-arrestin peptide / GST-AP2 beads, flow cytometry; AP2 beta2 appendage carries R879A mutation;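 active = inhibition above a set limit, near 3 SD of compounds lacking own fluorescence, cut at about 54% in these data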;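 also: plate controls were DMSO wells for no effect and 5 µM unlabelled arrestin peptide for full effect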
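System: GST-AP2 R879A glutathione beads; medium: PBS, Tween 20 0.05%, BSA 0.1%; reagent: fluorescein-tagged arrestin peptide at 50 nM final; schedule: pre-incubation 12 min, peptide binding 1 h, room temperature; detection: flow cytometry, FL1 (488/535 nm); read-out: inhibition as reduced fluorescein signal on beads, percent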
Beta2AR agonist: human beta-2 adrenergic receptor agonism by FAP; Am2.2-beta2AR cells, FAP receptor internalization, flow cytometry; P07550; AID 504454; response, % (concentration not given with the values); 340,000 tested, 0.43% active;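 active = response above a set limit, near 3 SD of response in nonfluorescent compounds, cut at about 42% in these data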
Target sequence (P07550 whole entry, looked up): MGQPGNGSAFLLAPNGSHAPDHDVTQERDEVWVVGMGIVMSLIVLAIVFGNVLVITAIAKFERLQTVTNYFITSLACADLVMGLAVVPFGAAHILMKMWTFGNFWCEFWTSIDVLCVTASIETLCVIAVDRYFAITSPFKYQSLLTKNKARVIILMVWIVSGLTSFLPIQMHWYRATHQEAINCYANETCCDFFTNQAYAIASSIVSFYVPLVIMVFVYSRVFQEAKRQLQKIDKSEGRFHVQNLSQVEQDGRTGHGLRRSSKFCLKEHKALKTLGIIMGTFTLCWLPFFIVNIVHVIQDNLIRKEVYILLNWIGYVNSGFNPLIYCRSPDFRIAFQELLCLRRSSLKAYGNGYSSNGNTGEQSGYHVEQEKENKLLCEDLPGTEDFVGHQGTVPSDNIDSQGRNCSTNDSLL
H9c2 TAG inh: inhibitors of triacylglycerol accumulation | H9c2 cells, Nile Red lipid (TAG) fluorescence; cells loaded with 200 µM oleic acid | inhibition, % at 12.5 µM | 230,000 tested, 0.66% active;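 active = pattern-corrected inhibition of lipid staining of at least 50% with the nuclear-stain viability signal not falling by more than 50%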;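 also: 0% = DMSO wells and 100% = triacsin C control wells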
GRK2 inh: inhibitors of human GRK2 displacing RNA aptamer; AID 488847; inhibition of aptamer binding, % at 10 µM; P25098; 330,000 tested, 0.59% active; bead flow cytometry, FAM-aptamer displacement from GRK2;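 active = inhibition of aptamer binding above 40%, roughly 3 SD of noise, on plates passing a quality check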;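 also: median bead fluorescence of bound FAM aptamer so fluorescent compounds give negative values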
NTR1 ag: NTR1 (human) agonism | NTR1-U2OS beta-arrestin-GFP spot imaging, agonist mode | activation, % at 20 µM | 330,000 tested, 0.17% active;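 active = activation at or above 40% of the spot to cytoplasm intensity ratio, with at least 20 cells analyzed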;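 also: 0% = DMSO without peptide and 100% = 100 nM NTR1 peptide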
Lipid droplet: modulators of hepatic lipid droplet formation; AML12 mouse hepatocytes, oleate lipid droplets, BODIPY imaging; inhibition, % at 6.5 µM; 240,000 tested, 0.4% active; AID 1656;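 active = lipid droplet intensity inhibited by at least 50%, with more than 500 cells counted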
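Assay system: AML12 mouse liver cells | Compound: 6.5 µM single-point dosing | Schedule: Overnight exposure | Technique: Fluorescence imaging, 20x objective, two fields per well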
Arr-AP2 CP1: blocks beta-arrestin peptide binding to human AP2; shares compounds with Arr AP2 block; GST-AP2 beads, FITC arrestin peptide binding, flow cytometry; GST-fused beta2-adaptin appendage, R879A mutant; inhibition, % at 10 µM; 1,300 tested, 2% active;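 active = inhibition above a set limit, roughly 3 SD of non-fluorescent compound noise, cut at about 38% in these data; inactive = inhibition at or below that limit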;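 also: loss of bead fluorescence from 50 nM FITC arrestin peptide bound to appendage; 0% = negative control wells and 100% = excess unlabelled arrestin peptide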
GST-FITC bead: disrupts GST binding to glutathione beads, arrestin-AP2 artifact; inhibition, % at 10 µM; GST-fluorescein binding to GSH beads, fluorescence, counter-screen; AID 588338; 1,300 tested, 2% active; shares compounds with Arr AP2 block;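 active = inhibition above 50%, about 3 SD of the inhibition seen with non-fluorescent compounds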;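 also: fluorescein maleimide labelled GST captured on 4 micron glutathione beads; higher means more loss of bead fluorescence from quenching or blocked binding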
Active calls of the source: *; ? = inconclusive; . = no result given. Compounds with a hit are over-represented: about 2% of the library has one in this group of screens.

SMILES	Arr AP2 block	Beta2AR agonist	H9c2 TAG inh	GRK2 inh	NTR1 ag	Lipid droplet	Arr-AP2 CP1	GST-FITC bead
COc1ccc(NC(=O)c2ccccc2SC)cc1OC	8	-2	9	4	0	13	.	.
CCCCNC(=S)N/N=C/c1ccc(OCC(=O)Nc2c(C)cc(C)cc2C)c(OC)c1	103*	-2	.	1	7	-4	2	-2
O=C(CCn1c(=S)[nH]c2ccccc2c1=O)Nc1ccc(F)cc1	74*	-4	.	0	2	11	14	84*
CC12CN3CC(C)(CN(C1)C3c1ccc(Br)cc1O)C2 (configuration not stated)	23	4	-12	0	1	.	-7	0
CC(C)(CCC(=S)N1CCOCC1)c1ccccc1	2	-1	7	.	.	.	.	.
CCOc1ccc(/C=N/NC(=O)Cc2csc(Nc3cccc(C(F)(F)F)c3)n2)cc1	86*	1	26	0	20	30	9	2
CC(Cc1ccccn1)NC(=O)c1ccc(OC2CCN(Cc3ccccn3)CC2)cc1 (configuration not stated)	62*	-17	-7	4	0	1	11	1
Cc1ccccc1CCNC(=O)C1CCC(=O)N(CCc2cccc(F)c2)C1 (configuration not stated)	8	12	.	.	0	0	-9	-4
O=C(Nc1cccc(F)c1)c1cc(S(=O)(=O)N2CCOCC2)ccc1N1CCCC1	29	9	5	0	-1	.	-4	-2
CC(C)Oc1ccc(CCNC(=O)C2CCC(=O)N(Cc3cccc(F)c3)C2)cc1 (configuration not stated)	-5	2	22	0	1	35	11	-1
COc1ccc(N(CC(=O)NCCc2cccc(C)c2)S(=O)(=O)c2c(C)noc2C)cc1	6	6	.	0	0	2	.	.
Cc1cccc2c1c1ccc3c(c1n2C)C(=O)C=CC3=O	67*	89*	.	.	.	-5	49*	0
O=C(Nc1ccc(Cl)cc1)C1CCCN(C2=NS(=O)(=O)c3ccccc32)C1 (configuration not stated)	7	-1	16	2	0	.	.	.
CCN1CCN(c2cc(C)c3cc(NC(=O)CCC(=O)Nc4ccc(OC)c(OC)c4)ccc3n2)CC1	6	9	.	0	1	-7	.	.
CCCCOC(=O)CCCN1C(=O)/C(=C2\SC(=S)N(CCCC(=O)OCCCC)C2=O)SC1=S	67*	10	12	1	1	-1	10	4
COc1ccc(Cl)cc1NC(=O)COC(=O)C1CCCCC1	57*	-1	6	0	-1	.	6	-7
CCOc1ccc(C(=O)NCC(=O)NNC(=O)C2COc3ccccc3O2)cc1OCC (configuration not stated)	65*	13	-8	0	1	.	1	-21
Nc1ccc2c(c1)C(=O)c1ccccc1-2	-7	-5	22	2	0	.	.	.
CC(=O)c1c(C)[nH]c(C(=O)OCC(=O)c2c(N)n(CC(C)C)c(=O)n(C)c2=O)c1C	0	-7	-12	0	2	.	5	5
CC(=O)c1nn(-c2ccccc2)cc1C(=O)c1ccc(Br)cc1	104*	-8	21	4	-1	0	-6	-9
Cn1c(N)c(C(=O)COC(=O)c2ccc(F)cc2Cl)c(=O)n(C)c1=O	-12	-8	9	3	1	.	11	7
CCN1CCN(CCCNC(=O)CNC(=O)c2nn(-c3ccc(OC)cc3OC)c(=O)c3ccccc23)CC1	-13	-5	.	6	-1	14	.	.
NS(=O)(=O)c1ccc(CCNC(=O)c2cnc(Cl)c(Cl)c2)cc1	-9	-6	.	2	4	11	.	.
Cc1cc2cc(CNC(=O)c3ccc(S(=O)(=O)N4CCCC4)cc3)ccc2n1C	23	-2	14	3	1	-2	.	.
COc1ccc(NS(=O)(=O)c2cccc(C(=O)N3CCN(S(=O)(=O)c4ccccc4)CC3)c2)cc1	-8	7	2	.	.	.	.	.
SMILES	Arr AP2 block	Beta2AR agonist	H9c2 TAG inh	GRK2 inh	NTR1 ag	Lipid droplet	Arr-AP2 CP1	GST-FITC bead
Cc1c(C(=O)Nc2ccccn2)oc2c(Cl)cccc12	26	2	1	0	2	.	.	.
Cc1ccc(C(=O)NCC(c2ccco2)N2CCc3ccccc32)cc1 (configuration not stated)	-10	-5	5	2	2	.	.	.
O=C(NCc1ccncc1)c1ccc(NS(=O)(=O)c2ccc(F)cc2)cc1	36	-6	-8	0	-1	.	.	.
O=C(CN1CCOCC1)Nc1ccc(Cl)cc1	-7	0	8	12	-1	-5	.	.
COc1ccc(C(=O)NC(=S)Nc2cc3oc4ccccc4c3cc2OC)cc1	9	-2	.	2	1	-1	.	.
CN1C(=O)C2(OCCCO2)c2ccccc21	4	-1	.	3	-1	5	.	.
CCOC(=O)c1[nH]c2c(c1C)C(=O)CC(c1ccco1)C2 (configuration not stated)	21	15	38	4	-2	?	.	.
Cc1ccc(C(=O)NN2CCOCC2)cc1[N+](=O)[O-]	21	-1	3	0	2	-2	.	.
CC(NC(=O)c1cc(S(=O)(=O)N2CCOCC2)ccc1N1CCCC1)c1ccc(Cl)c(Cl)c1 (configuration not stated)	-7	9	17	0	2	.	13	-1
O=C(NCc1ccccc1OC(F)(F)F)C1CCC(=O)N(Cc2cccc(F)c2)C1 (configuration not stated)	-14	6	2	2	2	-13	.	.
CCn1cc(/C=C(\NC(=O)c2ccccc2)C(=O)N2CCOCC2)c2ccccc21	55*	-5	.	.	0	-1	3	-3
Cc1ccc(OCCC(=O)OC(C)C(=O)NC2CC2)cc1 (configuration not stated)	12	4	2	0	0	.	.	.
CN1/C(=C/C(=O)c2ccc(Cl)cc2)Sc2cc3c(cc21)OCO3	103*	9	.	0	7	28	-1	-5
O=C(/C=C/c1cccs1)Nc1cccnc1	56*	4	.	0	-1	5	2	0
CCOc1ccc(N(CC(=O)NCc2ccccc2)S(C)(=O)=O)cc1	5	3	0	1	-1	.	.	.
CCCN(C(=O)CSc1nnc(-c2ccncc2)n1CCC)c1c(N)n(Cc2ccccc2)c(=O)[nH]c1=O	.	.	2	.	.	.	.	.
